Screening data from PubChem.
Hits are enriched below; roughly 2% of the tested compounds scored in any of these assays.
RAD52 anneal inh = RAD52 DNA annealing inhibitors, primary screen, biochemical, FRET, single point, set 2; DNA repair protein RAD52 homolog (Homo sapiens), P43351; recombinant RAD52 DNA annealing, FRET fluorescence; actives 0.46% (n = 360,000); inhibition, % at 18.7 µM;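 active = every replicate showing at least 50% inhibition; inconclusive = mean inhibition at least 50% but not in every replicate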
E-selectin induc = E-selectin induction in HUVECs, primary screen, imaging, HUVEC, immunofluorescence imaging, single point; normalized: neutral wells 0, TNF-alpha wells 100; activation, % at 7.58 µM; actives 0.37% (n = 260,000); AID 686992, 2013;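 active = mean E-selectin-positive cell signal at least 10% of the positive control, reached in at least 60% of replicates, without over 20% cell loss; inconclusive = no rule given, readout overlaps actives, possibly toxicity-flagged; inactive = the rest, including those meeting only one limit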
Target sequence (P16581 whole entry, looked up): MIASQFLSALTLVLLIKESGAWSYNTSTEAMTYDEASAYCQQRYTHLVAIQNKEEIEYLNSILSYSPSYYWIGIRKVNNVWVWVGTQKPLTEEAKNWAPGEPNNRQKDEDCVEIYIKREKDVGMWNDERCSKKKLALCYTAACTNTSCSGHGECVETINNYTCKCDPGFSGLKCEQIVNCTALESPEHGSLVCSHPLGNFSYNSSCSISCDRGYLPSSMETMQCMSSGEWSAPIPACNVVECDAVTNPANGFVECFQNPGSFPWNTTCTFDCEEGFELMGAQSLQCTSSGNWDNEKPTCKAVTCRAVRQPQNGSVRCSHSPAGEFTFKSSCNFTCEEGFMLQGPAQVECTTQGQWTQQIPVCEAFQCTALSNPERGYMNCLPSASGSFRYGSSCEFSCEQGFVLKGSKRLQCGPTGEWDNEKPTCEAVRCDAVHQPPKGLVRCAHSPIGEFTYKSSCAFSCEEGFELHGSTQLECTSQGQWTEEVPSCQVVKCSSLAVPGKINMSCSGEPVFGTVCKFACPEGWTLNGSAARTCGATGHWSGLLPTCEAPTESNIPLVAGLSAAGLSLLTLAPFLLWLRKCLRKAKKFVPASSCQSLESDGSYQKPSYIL
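Test system: HUVEC; input: 3,000 HUVEC/well; measured by: immunofluorescence imaging; read-out: % PE-positive cells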
rRNA inh HTS = reduced GFP signal of wild-type E. coli, primary screen, bacterial rRNA inhibitor project, GFP/RFP fluorescence, OD600, single point. E. coli WT GFP vs humanized-ribosome RFP mutants, 24 h; active compounds read low; DMSO median 0, no signal -100. GFP signal change (wild-type ribosome), % (concentration not given with the values). actives 1.6% (n = 350,000). AID 720706, 2013;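 active = significant combined selectivity score with lowered wild-type GFP, culture density cut under 30%, mutant RFP and density less affected; inactive = any of these conditions unmet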
XiGFP reactiv = activators of inactive X chromosome reactivation, primary screen, imaging, XiGFP fibroblasts, GFP high-content imaging, set 2; XiGFP mouse fibroblasts, % GFP-positive cells imaging, 3 d; cells co-treated with 5-aza-dC sensitizer; scaled so ellipticine positive control = 100%; activation, % at 7.58 µM; actives 0.055% (n = 360,000);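 active = mean normalized replicate activation at least 10% and every replicate at or above 10%; inconclusive = only one of the two criteria met; inactive = mean below 10% and not all replicates reach 10%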;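 note: 0% = median of on-plate neutral control wells and 100% = ellipticine 6 µM median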
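System: 68-5-11 XiGFP fibroblast line | Buffer or medium: DMEM containing 5-aza-dC | Compound: Single point | Times: Compounds 3 days, fix/stain 15 min at room temperature | Benchmarks: Positive control ellipticine, 6 µM final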
RAD54 branch = inhibitors of human RAD54 branch migration, primary screen, biochemical, fluorescence, single point; AID 602329, 2012; actives 0.14% (n = 360,000); RAD54 Holliday junction branch migration, FAM/BHQ fluorescence; DNA repair and recombination protein RAD54-like (Homo sapiens), Q92698; inhibition, % at 10.4 µM;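 active = mean normalized replicate activity at least 40 and at least half of replicates scoring 40 or more; inconclusive = only one of the two criteria met; inactive = mean below 40 and under half of replicates reaching 40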;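 note: 0% = median of neutral control wells and 100% = median of positive control wells; inhibitors cause a drop in the FAM fluorescence signal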
PglD inh = C. jejuni PglD acetyltransferase inhibitors, primary screen, biochemical, DTNB colorimetric, single point. purified PglD enzyme, DTNB colorimetric CoA detection. inhibition, % at 12.5 µM. actives 0.098% (n = 360,000); in the data active = inhibition above about 16%, passing the limit was not always enough; inconclusive = no clear call, values can overlap the other calls
An asterisk follows results filed as active; ? = inconclusive; / = no result shown.

SMILES	RAD52 anneal inh	E-selectin induc	rRNA inh HTS	XiGFP reactiv	RAD54 branch	PglD inh
O=C1NC(=O)/C(=C\c2ccc(Cl)cc2Cl)N1	-37.8	0.0	-19.5*	0.1	-2.3	-1.2
COc1ccc(Cl)cc1NC(=S)N(Cc1cccnc1)Cc1ccco1	-4.0	2.4	-24.1*	0.1	/	/
O=C1c2ccccc2-c2ccc(C(=O)N3CCCCC3)cc21	-11.8	-0.9	-24.6*	-0.3	/	/
Nc1ccc2c3c(cccc13)-c1ccccc1-2	-32.5	0.0	-10.5	116.6*	-0.2	-3.4
CC(=O)Oc1c(C(C)C)cc(N(C(C)=O)c2ccccc2)cc1C(C)C	0.9	-0.7	-22.2*	0.1	/	/
O=C(N/N=C/c1ccc(O)cc1)c1cc(C23CC4CC(CC(C4)C2)C3)[nH]n1	-5.7	/	-32.3*	0.1	/	/
COC(=O)c1cc2c(c3c4cc(F)ccc4n(S(=O)(=O)c4ccccc4)c13)C(=O)N(C)C2	-35.0	1.1	-6.9	0.3	/	/
CO[C@H]1CN(C)C(=O)c2cc(NS(=O)(=O)c3ccccc3C)ccc2OC[C@@H](C)N(S(C)(=O)=O)C[C@@H]1C	1.1	/	/	/	-5.8	-1.8
COc1ccc(CC(=O)O/N=C(\N)c2ccc(OC)cc2)cc1	-3.8	/	-18.9*	0.0	-11.4	-7.0
COc1cc(Br)c(CNc2cc(C)ccc2C)cc1OC	-14.3	0.3	-24.1*	0.0	-6.1	2.1
C[C@H](CO)N1C[C@H](C)[C@H](CN(C)C(=O)c2ccc3c(c2)OCO3)Oc2cc(-c3ccccc3)ccc2S1(=O)=O	9.3	108.5*	-14.5	0.0	2.1	-10.5
O=C(C[C@@H]1C[C@@H]2c3cc(NC(=O)NC4CCCC4)ccc3O[C@@H]2[C@@H](CO)O1)NCc1ccccc1F	-20.4	-0.1	-2.0	0.0	-0.7	0.8
COc1ccc(CN(C)C[C@@H]2OCCCC[C@H](C)Oc3ccc(NC(=O)Nc4ccc(C(F)(F)F)cc4)cc3C(=O)N([C@H](C)CO)C[C@@H]2C)cc1	52.8*	/	-4.2	0.0	-6.5	-0.6
C[C@H]1CN([C@@H](C)CO)C(=O)Cc2cc(NC(=O)C3CCCCC3)ccc2O[C@H]1CN(C)C(=O)NC1CCCCC1	7.7	307.0*	-0.2	0.0	-29.3	1.0
Cc1noc(C)c1NC(=O)N(C)C[C@H]1Oc2ccc(NC(=O)C3CC3)cc2CC(=O)N([C@H](C)CO)C[C@@H]1C	-6.9	0.5	1.0	0.3	0.0	-14.5
Cc1ccc(/C=N/Nc2ncc(Cl)cc2Cl)s1	-12.5	/	-22.0*	/	/	/
O=C(Cc1ccc(Br)cc1)NCCc1ccc(F)cc1	-4.6	/	-6.6	0.2	-4.0	-0.5
COc1ccc(CCNC(=O)c2cc3c(=O)n4ccccc4nc3n(C3CCCCC3)c2=N)cc1	-18.1	/	-30.1	0.0	15.6	-10.5
Cc1ccc(S(=O)(=O)N(C)C[C@H]2Oc3c(NS(=O)(=O)c4cn(C)cn4)cccc3C(=O)N([C@H](C)CO)C[C@@H]2C)cc1	/	1.7	3.6	-0.9	/	/
Cc1noc(C)c1NC(=O)N(C)C[C@@H]1Oc2ccc(NC(=O)c3ccncc3)cc2C(=O)N([C@H](C)CO)C[C@H]1C	2.2	353.8*	3.8	0.0	6.5	10.8
C[C@@H]1CN([C@@H](C)CO)C(=O)c2cc(NC(=O)Nc3ccc(F)cc3)ccc2O[C@@H]1CN(C)CC1CCCCC1	10.5	0.7	1.8	0.1	1.6	17.1*
O=C(N/N=C/c1cccs1)c1ccc(-n2cccc2)cc1	-14.4	/	-22.6*	0.3	/	/
CCCNC(=O)C[C@H]1CC[C@H]2[C@@H](COc3ccc(NC(=O)c4cccc(OC)c4)cc3C(=O)N2C)O1	6.0	0.1	-1.0	0.3	-13.8	3.1
C[C@H](CO)N1C[C@H](C)[C@H](CN(C)Cc2ccc(Cl)c(Cl)c2)Oc2ccc(NC(=O)CCC(F)(F)F)cc2C1=O	10.2	?	-0.4	-0.1	-3.7	0.9
CCc1nc2ccccc2n1CCc1ccccc1	-14.1	6.7	-24.1*	0.2	/	/
SMILES	RAD52 anneal inh	E-selectin induc	rRNA inh HTS	XiGFP reactiv	RAD54 branch	PglD inh
CCC(=O)N1N=C(c2c(O)n(C)c(=O)n(C)c2=O)CC1c1ccccc1 (stereo unspecified)	-7.0	0.4	-46.0*	0.0	4.9	-13.3
O=C1C(c2ccccc2)c2ccccc2N1Cc1ccccc1 (stereo unspecified)	-9.4	0.3	-20.2*	0.1	-5.3	-1.5
O=C(Nc1nnc(C2=COCCO2)o1)c1ccc(Cl)cc1	-1.7	/	-54.8	0.0	/	/
C[C@@H]1CN([C@@H](C)CO)C(=O)Cc2cc(NS(=O)(=O)c3ccccc3)ccc2O[C@H]1CN(C)Cc1ccc(C(=O)O)cc1	3.0	0.1	3.0	1.2	/	/
Cc1ccc(S(=O)(=O)Nc2ccc3c(c2)C(=O)N([C@H](C)CO)C[C@@H](C)[C@H](CN(C)Cc2ccc(-c4ccccc4)cc2)O3)cc1	27.6	156.7*	-0.2	0.0	-29.5	2.3
CCNC(=O)C[C@H]1CC[C@H]2[C@@H](COc3ccc(NC(=O)C4CCOCC4)cc3C(=O)N2C)O1	6.9	0.0	-1.2	0.1	-4.7	-3.5
COC(=O)C[C@H]1C[C@@H]2c3cc(NC(=O)NC4CCCCC4)ccc3O[C@@H]2[C@@H](CO)O1	4.1	0.3	3.3	0.0	-9.7	1.3
[O-][n+]1c(/C=C/c2ccccc2)ccc2ccccc21	-28.3	/	2.6	0.0	2.5	-9.3
COc1ccc(NC(=O)Nc2ccc3c(c2)CC(=O)N([C@@H](C)CO)C[C@@H](C)[C@H](CN(C)Cc2ccc(-c4ccccc4)cc2)O3)cc1	57.5*	0.2	0.5	-0.2	-1.4	0.9
COc1ccc(NC(=O)N2CCCCN3[C@@H](CO)[C@H](c4ccc(-c5ccccc5F)cc4)[C@@H]3C2)cc1	60.0*	0.0	-55.5	0.0	3.8	3.3
CO[C@H]1CN(C)C(=O)c2cc(NC(=O)C3CCCCC3)ccc2OC[C@H](C)NC[C@H]1C	-2.7	-0.1	1.5	0.3	-0.4	-4.1
Cc1ccc(/C=C(\CCC(=O)O)c2nc3ccccc3s2)cc1[N+](=O)[O-]	-12.2	/	-28.5*	0.0	-2.2	4.7
C[C@H](CO)N1C[C@H](C)[C@H](CN(C)S(C)(=O)=O)Oc2ccc(NC(=O)C3CCCCC3)cc2CC1=O	-3.4	-5.7	3.8	0.2	3.6	-1.0
